# In ChEMBL document CHEMBL2331084, “Synthesis and evaluation of oxime derivatives as modulators for amyloid beta-induced mitochondrial dysfunction” (Eur J Med Chem, 2013):
# Tests used:
# [1] = test system: HT-22; assay: Inhibition of mPTP in mouse HT22 cells assessed as reduction in amyloid beta-induced mitochondrial membrane damage at 10 uM incubated for 10 mins prior to amyloid beta-challenge measured every 1 hr for 3 hrs by JC-1 based fluorometric analysis; type: cell-based; design: scale not given: the % may be the effect or the level left
# In short: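 HT-22 cells, 30,000 per well, seeded a day earlier, loaded with 7.5 μM JC-1 (final) in phenol red-free Opti-MEM for 1 h 15 min at 37 °C, then PBS-washed. Compound solution at 10 μM for 10 min at 37 °C, then amyloid beta 1–42 solution at 10 μM. Red (ex/em 530/580) and green (485/530) fluorescence read hourly for 3 h. Green/red ratio change normalised to vehicle as 100%.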
# [2] = test system: HT-22; assay: Inhibition of mPTP in mouse HT22 cells assessed as recovery in amyloid beta-suppressed ATP level at 5 uM incubated for 10 mins prior to amyloid beta-challenge measured for 7 hrs relative to control; type: cell-based; design: scale not given: the % may be the effect or the level left
# In short: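 HT-22 mouse hippocampal cells, grown in DMEM with 10% FBS at 37 °C and 5% CO2, were seeded the day before. Compound (10 µM solution) added 10 min before amyloid beta 1-42 (10 µM solution), then 7 h at 37 °C. Lysates normalised to equal protein by BCA, and ATP measured with a luciferase kit. % recovery is relative to the amyloid-treated vehicle. Viability is from ATP without amyloid beta.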
# [3] = Cytotoxicity against mouse […] cells assessed as cell viability at 5 uM; type: cell-based; settings: read-out: Activity
# [4] = Cytotoxicity against mouse […] cells assessed as cell viability at 10 uM after 24 hrs by MTT assay; type: cell-based; settings: read-out: Activity
# [5] = test system: HT-22; assay: Neuroprotective activity against in mouse HT22 cells assessed as inhibition of amyloid beta-induced toxicity at 10 uM incubated for 10 mins prior to amyloid beta-challenge measured after 24 hrs by MTT assay; type: functional
# In short: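 HT-22 mouse hippocampal cells (DMEM, 10% FBS), 5000 per well, seeded a day before. Compound solution at 10 μM added 10 min before amyloid beta 1–42 solution at 10 μM, then 24 h at 37 °C. MTT 2 h, then acidified Triton/isopropanol for 1 h at RT, A570. Vehicle subtracted; % inhibition versus Aβ-treated vehicle; viability from wells without Aβ.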
# [6] = Clearance in Sprague-Dawley rat at 10 mg/kg, po; type: ADME, organism-based; design: dose 10 mg/kg, route oral; settings: in vivo
# In short: (§1)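 Male Sprague-Dawley rats dosed 10 mg/kg iv (n = 3) or orally (n = 4). Carotid blood sampled at 0, 1 min (iv only), 5 min, 15 min, 0.5, 1, 2, 4, 6 and 8 h. Plasma analysed by LC-MS/MS after acetonitrile precipitation with internal standard (LLOQ 5 ng/mL). Parameters from non-compartmental analysis. Values are mean ± SD.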
# [7] = Cmax in Sprague-Dawley rat at 10 mg/kg, po; type: ADME, organism-based; design: dose 10 mg/kg, route oral; settings: in vivo; in short: as §1
# [8] = AUC (0 to infinity) in Sprague-Dawley rat at 10 mg/kg, po; type: ADME, organism-based; design: time infinity, dose 10 mg/kg, route oral; settings: plasma
# [9] = AUClast in Sprague-Dawley rat at 10 mg/kg, po; type: ADME, organism-based; design: time 0 - last, dose 10 mg/kg, route oral; settings: plasma
# In short: (§2)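 Male Sprague Dawley rats received 10 mg/kg intravenously (n = 3) or orally (n = 4). Blood was drawn via the carotid artery at 0, 1 min (IV only), 5 and 15 min, and 0.5, 1, 2, 4, 6 and 8 h. Plasma was precipitated with acetonitrile containing internal standard and analysed by LC–MS/MS (LLOQ 5 ng/mL). Parameters came from non-compartmental analysis; AUClast used the trapezoidal rule. Values are mean ± SD.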
# [10] = Metabolic stability in rat plasma at 0.5 ug/ml after 2 hrs by LC/MS analysis; type: ADME, cell-free; settings: read-out: Stability
# In short: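 Drug-free rat plasma spiked from acetonitrile stock to 0.5 μg/mL, held at 37 °C with shaking for 0, 15, 30, 60 and 120 min. Quenched with 2 volumes of acetonitrile containing carbamazepine internal standard, centrifuged, supernatant quantified by LC–MS/MS.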
# [11] = AUC (0 to infinity) in Sprague-Dawley rat at 10 mg/kg, iv; type: ADME, organism-based; design: time infinity, dose 10 mg/kg, route intravenous; settings: plasma
# [12] = Tmax in Sprague-Dawley rat at 10 mg/kg, po; type: ADME, organism-based; design: dose 10 mg/kg, route oral; settings: in vivo; in short: as §1
# [13] = Bioavailability in Sprague-Dawley rat at 10 mg/kg, po; settings: in vivo
# [14] = Apparent volume of distribution at steady state in Sprague-Dawley rat at 10 mg/kg, iv; type: ADME, organism-based; design: dose 10 mg/kg, route intravenous; settings: in vivo, read-out: Vdss(app); in short: as §1
# [15] = AUClast in Sprague-Dawley rat at 10 mg/kg, iv; type: ADME, organism-based; design: time 0 - last, dose 10 mg/kg, route intravenous; settings: plasma; in short: as §2
# [16] = Ratio of drug uptake in brain to drug uptake in plasma in Sprague-Dawley rat at 10 mg/kg, po; type: ADME, organism-based; design: dose 10 mg/kg, route oral; settings: read-out: BPR
# In short: (§3)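 Male Sprague-Dawley rats given 10 mg/kg iv or orally. Brain-to-plasma concentration ratio taken 2 h after dosing. Concentrations measured by LC-MS/MS.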
# [17] = Ratio of drug uptake in brain to drug uptake in plasma in Sprague-Dawley rat at 10 mg/kg, iv; type: ADME, organism-based; design: dose 10 mg/kg, route intravenous; settings: read-out: BPR; in short: as §3
# [18] = Terminal half life in Sprague-Dawley rat at 10 mg/kg, iv; type: ADME, organism-based; design: dose 10 mg/kg, route intravenous; settings: in vivo, read-out: beta t1/2; in short: as §1
# [19] = Metabolic stability in human liver microsomes at 1 uM after 30 mins by LC/MS analysis; type: ADME, Microsome; settings: read-out: Stability
# In short: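 Pooled human liver microsomes (0.5 mg/mL protein), compound at 1 μM, 1.2 mM NADPH, 100 mM phosphate pH 7.4, 37 °C with shaking for 30 min, in duplicate. Stopped with ice-cold acetonitrile containing internal standard, centrifuged, supernatant analysed by LC–MS/MS for % remaining.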
# [20] = Clearance in Sprague-Dawley rat at 10 mg/kg, iv; type: ADME, organism-based; design: dose 10 mg/kg, route intravenous; settings: in vivo; in short: as §1
# [21] = Terminal half life in Sprague-Dawley rat at 10 mg/kg, po; type: ADME, organism-based; design: dose 10 mg/kg, route oral; settings: in vivo, read-out: beta t1/2; in short: as §1
# [22] = Cmax in Sprague-Dawley rat at 10 mg/kg, iv; type: ADME, organism-based; design: dose 10 mg/kg, route intravenous; settings: in vivo; in short: as §1
compound,measurement,setting,value
Clc1cccc(COc2ccccc2/C=N/OC2CN3CCC2CC3)c1 (stereo not given),Activity,[1],101%
CC(C)N1CCC(O/N=C/c2ccccc2OCc2ccccc2)C1 (stereo not given),Activity,[2],-93%
same,viability at 5 µM,[3]; HT22 cells,67%
same,Activity,[1],19%
Brc1ccccc1/C=N/OC1CN2CCC1CC2 (stereo not given),Activity,[1],93%
C(=N\OC1CN2CCC1CC2)/c1ccccc1Oc1ccccc1 (stereo not given),Activity,[1],84%
COc1ccccc1/C=N/OC1CCCN(C)C1 (stereo not given),Activity,[1],257%
C(=N\OC1CCN(Cc2ccccc2)C1)/c1ccccc1OCc1ccccc1 (stereo not given),Activity,[2],-137%
same,viability at 5 µM,[3]; HT22 cells,99%
same,Activity,[1],38%
CN1CCCC(O/N=C/c2ccccc2OCc2ccc(Cl)c(Cl)c2)C1 (stereo not given),Activity,[1],62%
Clc1cccc(Cl)c1COc1ccccc1/C=N/OC1CN2CCC1CC2 (stereo not given),Activity,[1],96%
Fc1ccc(COc2ccccc2/C=N/OC2CN3CCC2CC3)cc1 (stereo not given),Activity,[1],93%
COc1ccc(COc2ccccc2/C=N/OC2CN3CCC2CC3)cc1 (stereo not given),Activity,[1],96%
CC(C)N1CCC(O/N=C/c2ccccc2OCc2cccc(F)c2)C1 (stereo not given),Activity,[2],-223%
same,viability at 5 µM,[3]; HT22 cells,94%
same,Activity,[1],39%
Clc1ccc(COc2ccccc2/C=N/OC2CN3CCC2CC3)cc1 (stereo not given),Activity,[1],85%
CN1CCC(O/N=C/c2ccccc2OCc2ccc(Cl)cc2Cl)C1 (stereo not given),Activity,[2],-9%
same,viability at 5 µM,[3]; HT22 cells,90%
same,Activity,[1],18%
C(=N\OC1CN2CCC1CC2)/c1cccc(OCc2ccccc2)c1 (stereo not given),Activity,[1],121%
COc1ccccc1/C=N/OC1CCN(C)C1 (stereo not given),Activity,[1],147%
FC(F)(F)c1cccc(/C=N/OC2CN3CCC2CC3)c1 (stereo not given),Activity,[1],74%
FC(F)(F)c1ccc(COc2ccccc2/C=N/OC2CN3CCC2CC3)cc1 (stereo not given),Activity,[1],85%
CN1CCCC(O/N=C/c2ccccc2OCc2ccccc2)C1 (stereo not given),Activity,[2],15%
same,viability at 5 µM,[3]; HT22 cells,112%
same,Activity,[1],29%
Brc1cccc(/C=N/OC2CN3CCC2CC3)c1 (stereo not given),Activity,[1],95%
CC(C)N1CCC(O/N=C/c2cccc(C(F)(F)F)c2)C1 (stereo not given),Activity,[1],54%
FC(F)(F)c1cccc(/C=N/OC2CCN(Cc3ccccc3)C2)c1 (stereo not given),Activity,[1],123%
CN1CCC(O/N=C/c2ccccc2OCc2ccc(Cl)c(Cl)c2)C1 (stereo not given),Activity,[1],57%
CN1CCCC(O/N=C/c2cccc(C(F)(F)F)c2)C1 (stereo not given),Activity,[1],84%
FC(F)(F)c1ccccc1COc1ccccc1/C=N/OC1CN2CCC1CC2 (stereo not given),Activity,[1],91%
NC(=O)CN1CCCC1=O [PIRACETAM],Activity,[2],127%
same,"viability at 24 h, 10 µM",[4],132%
same,inhibition at 10 µM,[5],29%
same,viability at 5 µM,[3],88%
same,Activity,[1],40%
Fc1ccccc1COc1ccccc1/C=N/OC1CN2CCC1CC2 (stereo not given),Activity,[1],82%
FC(F)(F)c1cccc(COc2ccccc2/C=N/OC2CN3CCC2CC3)c1 (stereo not given),Activity,[1],90%
COc1ccccc1/C=N/OC1CN2CCC1CC2 (stereo not given),Activity,[1],71%
CC(C)N1CCC(O/N=C/c2ccccc2OCc2ccc(Cl)cc2Cl)C1 (stereo not given),Activity,[1],61%
CN1CCC(O/N=C/c2cccc(C(F)(F)F)c2)C1 (stereo not given),Activity,[1],108%
Clc1ccccc1COc1ccccc1/C=N/OC1CN2CCC1CC2 (stereo not given),Activity,[1],88%
Clc1ccc(COc2ccccc2/C=N/OC2CN3CCC2CC3)c(Cl)c1 (stereo not given),Activity,[1],69%
CC(C)N1CCC(O/N=C/c2ccccc2OCc2ccc(Cl)c(Cl)c2)C1 (stereo not given),Activity,[1],95%
CN1CCCC(O/N=C/c2ccccc2OCc2ccc(Cl)cc2Cl)C1 (stereo not given),Activity,[1],64%
Clc1ccc(COc2ccccc2/C=N/OC2CCN(Cc3ccccc3)C2)c(Cl)c1 (stereo not given),Activity,[1],61%
Fc1cccc(COc2ccccc2/C=N/OC2CN3CCC2CC3)c1 (stereo not given),Activity,[1],75%
COc1cccc(/C=N/OC2CN3CCC2CC3)c1 (stereo not given),Activity,[1],86%
Clc1ccc(COc2ccccc2/C=N/OC2CN3CCC2CC3)cc1Cl (stereo not given),Activity,[1],77%
CN1CCC(O/N=C/c2ccccc2OCc2ccccc2)C1 (stereo not given),Activity,[1],69%
CN1CCCC(O/N=C/c2ccccc2OCc2cccc(F)c2)C1 (stereo not given),Activity,[2],9%
same,viability at 5 µM,[3]; HT22 cells,136%
same,Activity,[1],32%
Fc1ccccc1/C=N/OC1CN2CCC1CC2 (stereo not given),Activity,[1],96%
COc1ccccc1/C=N/OC1CCN(Cc2ccccc2)C1 (stereo not given),Activity,[1],81%
COc1ccccc1/C=N/OC1CCN(C(C)C)C1 (stereo not given),Activity,[1],55%
Fc1cccc(COc2ccccc2/C=N/OC2CCN(Cc3ccccc3)C2)c1 (stereo not given),Activity,[2],-201%
same,viability at 5 µM,[3]; HT22 cells,74%
same,Activity,[1],42%
CN1CCC(O/N=C/c2ccccc2OCc2cccc(F)c2)C1 (stereo not given),Activity,[2],20%
same,viability at 5 µM,[3]; HT22 cells,87%
same,Activity,[1],42%
Clc1ccc(COc2ccccc2/C=N/OC2CCN(Cc3ccccc3)C2)cc1Cl (stereo not given),CL/F,[6],72.1 mL/min/kg
same,Cmax,[7],570 ng/mL
same,AUC(0-inf),[8],2390 ng·h/mL
same,AUC(0-t),[9],1960 ng·h/mL
same,Activity,[2],104%
same,"viability at 24 h, 10 µM",[4],129%
same,"remaining at 2 h, 0.5 ug/ml",[10],111%
same,AUC(0-inf),[11],6280 ng·h/mL
same,Tmax,[12],2 h
same,bioavailability,[13],38.1%
same,inhibition at 10 µM,[5],149%
same,Vd,[14],2.87 L/kg
same,AUC(0-t),[15],5890 ng·h/mL
same,Kp,[16],0.29
same,Kp,[17],14.6
same,half-life,[18],2.35 h
same,"remaining at 0.5 h, 1 µM",[19],47.8%
same,viability at 5 µM,[3]; HT22 cells,83%
same,Activity,[1],41%
same,clearance,[20],28.1 mL/min/kg
same,half-life,[21],2.92 h
same,Cmax,[22],44500 ng/mL
C(=N\OC1CN2CCC1CC2)/c1cccc(Oc2ccccc2)c1 (stereo not given),Activity,[1],138%
FC(F)(F)c1ccccc1/C=N/OC1CN2CCC1CC2 (stereo not given),Activity,[1],86%
Fc1cccc(/C=N/OC2CN3CCC2CC3)c1 (stereo not given),Activity,[1],92%
